Bioassay records from PubChem.
TRPC4 act: activators of mouse TRPC4 channel | Q9QUQ5 | HEK293 TRPC4beta/mu-opioid, Fluo4 calcium fluorescence; active compounds read high | B-score at 10 µM | 310,000 tested, 0.49% active | AID 2237;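 active means B-score above 5 SD of library B-scores, and initial fluorescence ratio not above library mean plus 5 SD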;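 further: positive B-score marks a calcium rise read as TRPC4 activation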
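Assay system: HEK293 stable line with TRPC4beta plus mu-opioid receptor; schedule: 45 min room-temperature Fluo4 loading, 110 s read; technique: kinetic Fluo4 calcium fluorescence; evaluation: integrated baseline-normalised fluorescence ratio, converted to per-well B score; controls: buffer (low) and maximal DAMGO (high)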
TRPC6 act: activates the mouse TRPC6 cation channel | AID 2550 | HEK293-TRPC6 membrane potential dye fluorescence; active compounds read high | Q61143 | B-score at 10 µM | 310,000 tested, 0.13% active;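 active means B-score of the integrated fluorescence ratio above library mean plus 3 SD, and starting fluorescence ratio within library mean plus 5 SD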;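 further: higher score means more depolarization so channel activation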
TRPC6 inhibitor: inhibitors of mouse TRPC6 channel; Q61143; B-score at 10 µM; HEK293-TRPC6, membrane potential dye, ACh-evoked depolarization; active compounds read low; 310,000 tested, 1.1% active;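 active means B-score under library mean minus 3 SD, initial fluorescence not abnormally high, positive integrated signal ratio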;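 further: B-score derived from integrated fluorescence ratio over the kinetic read; more negative B-score means stronger inhibition of depolarization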
Platelet DG rel: platelet dense granule release activity | inhibition, %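 (compounds screened at 7.5 µM in platelet-rich plasma)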 | AID 1663 | human platelet-rich plasma, SFLLRN dense granule ATP release, luminescence | 300,000 tested, 0.22% active;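 active means mean replicate score, as percent of positive control, at or above 50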
TRPC4 potent: allosteric potentiators of mouse TRPC4 channel. Q9QUQ5. HEK293 TRPC4beta/mu-opioid, DAMGO EC20, Fluo-4 Ca2+ flux; active compounds read high. B-score at 10 µM. 310,000 tested, 0.42% active. AID 2227;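 active means B-score of calcium response area above 5 SD of library B-scores, with initial fluorescence ratio within 5 SD of library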;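 further: B-score of integrated fluorescence ratio over time as area under calcium response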
TRPC4 inh: inhibitors of mouse TRPC4 channel. Q9QUQ5. HEK293 TRPC4beta/mu-opioid, DAMGO-evoked Fluo4 calcium flux; active compounds read low. B-score at 10 µM. 300,000 tested, 0.39% active. AID 2247;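 active means B-score over 3 SD under the library average, no early fluorescence shift, positive overall ratio signal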
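Assay system: TRPC4beta/mu-opioid receptor HEK293 cell line; compound dosing: single concentration per test compound; detection: Fluo4 Ca2+ flux fluorescence; evaluation: per-well B score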
TRPC4 spec 2: second selectivity test of TRPC6 inhibitors: effect on mouse TRPC4; shares compounds with TRPC6 inhibitor; HEK293 TRPC4/MOR, membrane potential dye fluorescence; channel activated by saturating DAMGO dose; inhibition, % at 10 µM; 920 tested, 42% active; AID 2776;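 active means compounds whose fluorescence signal differed from control wells by over 3 SD, either direction, in both duplicate plates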
TRPC4 spec: tests whether TRPC6 inhibitors also affect mouse TRPC4; shares compounds with TRPC6 inhibitor; HEK293 TRPC4/mu-opioid, membrane potential fluorescence; activity change, negative = inhibition, % at 10 µM; 920 tested, 61% active; AID 2777;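 active means rise or fall in signal beyond 3 SD of buffer-only wells in both replicate plates, either sign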;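 further: integrated kinetic ratio of fluorescence range over baseline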
HEK293 MPD ctr 2-1: second check of TRPC6 inhibitor effects in parental HEK293 cells. parental HEK293 membrane potential dye fluorescence; maximal acetylcholine challenge after compound addition. AID 2779. 920 tested, 31% active. shares compounds with TRPC6 inhibitor. signal change vs control, % at 10 µM;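 active means membrane potential signal moving either way by over 3 SD of the maximum-effect control, in both duplicate plates, meaning non-specific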
HEK293 MPD ctr-1: counter-screen for TRPC6 inhibitors: effect in parental HEK293 cells | shares compounds with TRPC6 inhibitor | parental HEK293 membrane potential dye fluorescence | membrane potential signal change, % at 10 µM | 920 tested, 60% active;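 active means membrane potential signal shifting up or down by more than 3 SD of buffer-only wells, on both duplicate plates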
HEK293 MPD ctr-2: checks TRPC6 modulator effects in parental HEK293 cells; shares compounds with TRPC6 inhibitor; membrane potential dye fluorescence; membrane potential signal change, % at 10 µM; 2,400 tested, 51% active; AID 488924;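 active means membrane potential signal moves up or down beyond 5 SD from buffer-only wells, on both duplicate plates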
HEK293 MPD ctr 2-2: parental HEK293 nonspecific activity of TRPC6 modulators, second screen; shares compounds with TRPC6 inhibitor; membrane potential dye fluorescence; after compound, maximal acetylcholine stimulation; inhibition, % at 10 µM; 2,400 tested, 14% active; AID 488926;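 active means membrane potential signal drops by more than 5 SD from the mean control signal, in both duplicate plates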;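 further: plate controls were acetylcholine ECmax control wells for no effect and buffer only wells for full effect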
TRPC4 ctr mod: selectivity of TRPC6 modulators against mouse TRPC4 | shares compounds with TRPC6 inhibitor | HEK293 TRPC4/mu-opioid, membrane potential fluorescence | percent change from control (negative = decrease, positive = increase), % at 10 µM | 2,400 tested, 69% active;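 active means membrane potential signal moved up or down beyond 5 SD of buffer control wells, in both duplicate plates, actives on both sides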;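 further: plate controls were assay buffer wells for no effect and DAMGO maximal-effect wells for full effect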
TRPC4 ctr inh 2: mouse TRPC4 off-target activity of TRPC6 modulators, second screen; 2,400 tested, 55% active; inhibition, % at 10 µM; HEK293 TRPC4/mu-opioid, membrane potential dye fluorescence; stimulated with maximal-effect DAMGO; shares compounds with TRPC6 inhibitor;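 active means drop in membrane potential signal beyond 5 SD of the control wells in both duplicate plates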;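 further: TRPC4 counter screen for TRPC6 hits run under conditions tuned for TRPC6 not TRPC4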
TRPC6 block conf: mouse TRPC6 inhibitor confirmation. 3,300 tested, 43% active. inhibition, % at 10 µM. shares compounds with TRPC6 inhibitor. HEK293-TRPC6, membrane potential dye, ACh-evoked depolarization. AID 488960;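 active means fluorescence ratio falls more than 5 SD below the full-stimulation control mean, in both duplicate runs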;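 further: integrated fluorescence ratio of peak minus minimum over baseline after agonist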
TRPC6 act confirm: mouse TRPC6 activator confirmation; shares compounds with TRPC6 inhibitor; HEK293-TRPC6 membrane potential dye fluorescence, FDSS; activation, % at 10 µM; 2,800 tested, 11% active;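 active means ratio signal rise beyond 5 SD above unstimulated control wells' mean, seen in both duplicate runs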;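 further: plate controls were buffer EC0 wells for no effect and acetylcholine ECmax response for full effect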
* hit, by the source's call; i = inactive; / = no result given. Shown are actives, neighbours in structure and some others; about 2.5% of the full set was active somewhere.

SMILES | TRPC4 act | TRPC6 act | TRPC6 inhibitor | Platelet DG rel | TRPC4 potent | TRPC4 inh | HEK293 MPD ctr-2 | HEK293 MPD ctr 2-2 | TRPC4 ctr mod | TRPC4 ctr inh 2 | TRPC6 block conf | TRPC6 act confirm | others
CCOc1ccc(S(=O)(=O)N2CCc3cc(OC)c(OC)cc3C2)cc1 | i | 12* | i | -10 | i | i | i | i | 10%* | i | / | 114%*
COc1ccc2c(c1)N(C)/C(=C1/SC(=NCc3ccccc3)N(c3ccccc3)C1=O)S2 | i | i | -6.5* | -2 | i | i | i | i | i | i | i | i
CN(C)/C=C1\Cc2ccccc2C1=O | i | i | i | 1 | i | i | / | / | / | / | / | /
O=C(c1ccc(S(=O)(=O)N2CCCC2)cc1)N1CCN(S(=O)(=O)c2cccc(F)c2)CC1 | i | i | i | -3 | i | i | / | / | / | / | / | /
CC(C)N1CCc2c(sc(NC(=S)NC(=O)c3ccccc3)c2C#N)C1 | 71* | 48* | i | -1 | i | i | i | i | 8.0%* | i | i | i
CCOc1ccc(S(=O)(=O)N2CCCCC2)cc1NC(=O)CSCc1c(C)noc1C | i | i | i | 24 | i | i | / | / | / | / | / | /
N#CCCNS(=O)(=O)c1ccc(C(=O)OCCCOC(=O)c2ccc(S(=O)(=O)NCCC#N)cc2)cc1 | i | i | i | 3 | i | i | / | / | / | / | / | /
Cc1cccc(N(CC(=O)NCc2ccc(F)cc2)C(=O)c2ccco2)c1 | i | i | i | 2 | i | i | / | / | / | / | / | /
Nc1c2c(nc3ccn(-c4ccccc4)c(=O)c13)CCCCC2 | i | i | -5.4* | 1 | i | i | -151%* | i | -28%* | 38%* | i | i
Cc1c(C)n(CCCN(C)C)c2ncnc(Nc3ccc(F)cc3)c12 | i | i | -6.3* | -2 | i | i | -144%* | i | -30%* | 38%* | 40%* | i
CN1C2CCC1CC(OC(=O)c1c[nH]c3ccccc13)C2 (stereo unspecified) | i | i | i | -19 | i | i | / | / | / | / | / | /
